From PubChem
Most compounds without a hit are left out; they make up all but 3.7% or so of the library.
Kir21 block: blocks the mouse Kir2.1 inward-rectifier potassium channel; 0.85% of 310,000 active; HEK293-Kir2.1, FluxOR thallium flux fluorescence; active compounds read low; B-score at 10 µM; P35561;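 active = fluorescence ratio B-score at or below minus 3 SD of library scores, with starting-brightness B-score within 2 SD, cut at about -4.2 in these data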;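 note: channel flux triggered by added potassium and thallium sulfate stimulus; B-score of peak minus minimum fluorescence over baseline after thallium stimulus; more negative B-score means stronger Kir2.1 block with less thallium influx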
KCNQ1 inh: human KCNQ1 channel inhibition. CHO-K1 KCNQ1, FluxOR thallium flux fluorescence; active compounds read high. B-score at 10 µM. 1.3% of 310,000 active. AID 2642;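 active = compounds whose thallium flux B-score, printed positive for inhibition, exceeds three library SD while starting fluorescence stays within three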;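 note: channel opened by potassium depolarization with thallium stimulus after 20 min compound exposure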
Target sequence (P51787 whole entry, looked up): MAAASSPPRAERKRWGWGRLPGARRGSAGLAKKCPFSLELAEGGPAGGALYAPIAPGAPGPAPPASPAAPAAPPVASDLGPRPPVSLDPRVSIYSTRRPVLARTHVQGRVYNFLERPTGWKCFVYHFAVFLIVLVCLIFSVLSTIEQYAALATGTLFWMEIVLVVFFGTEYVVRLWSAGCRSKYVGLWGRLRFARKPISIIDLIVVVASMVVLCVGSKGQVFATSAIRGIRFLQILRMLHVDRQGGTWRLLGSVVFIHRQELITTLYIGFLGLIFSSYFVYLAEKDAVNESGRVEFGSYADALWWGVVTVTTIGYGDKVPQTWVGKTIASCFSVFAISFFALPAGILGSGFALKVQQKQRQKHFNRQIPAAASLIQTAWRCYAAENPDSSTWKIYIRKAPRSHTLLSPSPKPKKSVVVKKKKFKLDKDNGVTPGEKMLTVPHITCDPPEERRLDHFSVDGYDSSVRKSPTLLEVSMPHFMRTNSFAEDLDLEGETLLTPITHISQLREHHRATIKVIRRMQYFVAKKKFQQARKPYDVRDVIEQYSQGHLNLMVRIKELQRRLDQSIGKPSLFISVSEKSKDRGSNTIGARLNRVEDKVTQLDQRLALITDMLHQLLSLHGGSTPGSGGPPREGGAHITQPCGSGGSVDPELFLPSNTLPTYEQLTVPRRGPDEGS
KCNK9 block: inhibitors of human KCNK9 two-pore domain potassium channel; Q9NPC2; HEK293 KCNK9, FluxOR thallium flux fluorescence; active compounds read low; B-score at 10 µM; 1.2% of 310,000 active;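 active = ratio B-score over 3 SD below the library mean, with starting fluorescence within 5 SD of its mean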;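 note: negative B-score means less thallium flux so channel inhibition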
KCNK3 inh: human KCNK3 channel inhibition, primary screen | O14649 | CHO-KCNK3 thallium flux, FluxOR fluorescence; active compounds read low | B-score at 10 µM | 0.84% of 340,000 active | AID 602410;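 active = B-score under library mean minus 4 SD, starting fluorescence ratio at most library mean plus 5 SD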;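 note: more negative B-score means stronger inhibition of thallium flux through KCNK3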
hERG protect: shields human hERG channel from block by proarrhythmic agents; Q12809; CHO-hERG, FluxOR thallium flux, dofetilide IC70 present; activation (rescue from dofetilide block), less the hit threshold, % at 10 µM; 0.51% of 310,000 active;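 active = activation above the mean of controls blocked by dofetilide plus 5 SD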;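 note: thallium influx through hERG after potassium depolarization seen as dye fluorescence rise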
KCNQ1 act: potentiators or activators of human KCNQ1 potassium channel; 0.35% of 310,000 active; P51787; CHO-K1 KCNQ1, thallium flux FluxOR fluorescence; active compounds read high; AID 2648; B-score at 10 µM;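 active = fluorescence ratio B-score, a plate-corrected score, at least three library SD, with initial intensity B-score within 5 SD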
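Assay system: stable KCNQ1 CHO-K1 line; medium: assay buffer, equal DMSO in all wells; timing: 90 min dye loading and 20 min compound exposure, both at room temperature; technique: kinetic FluxOR thallium fluorescence, 10-s 1-Hz baseline, 110-s post-stimulus read; read-out basis: B score of baseline-normalized fluorescence ratio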
KCNQ1 block val: human KCNQ1 channel inhibition, validation assay. AID 588353. shares compounds with KCNQ1 inh. 93% of 1,600 active. inhibition, % at 10 µM. KCNQ1 cell line, FluxOR thallium flux fluorescence;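 active = primary screen active, with duplicate mean exceeding buffer control mean plus 3 SD of buffer wells, cut at about 28% in these data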;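 note: 0% = buffer control ratio and 100% = XE991 inhibitor control ratio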
CHO KCNQ1 ctr: counter-screen for KCNQ1 inhibitors: effect in parental CHO cells | AID 588366 | parental CHO-K1, FluxOR thallium flux fluorescence ratio; active compounds read low; zero means no signal rise above baseline | shares compounds with KCNQ1 inh | 21% of 1,600 active | fluorescence ratio (Tl flux) at 10 µM;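 active = mean of duplicate thallium-flux fluorescence ratios in parental host cells more than 5 SD below the buffer control mean, cut at about 0.38 in these data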;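 note: ratio is peak minus minimum fluorescence divided by baseline fluorescence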
KCNQ1 ephys val: human KCNQ1 inhibition validated by electrophysiology | AID 624120 | calls only at 10 µM | 20% of 490 active | shares compounds with KCNQ1 inh | KCNQ1-CHO cells, automated patch clamp current;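 active = KCNQ1 current drop exceeding 3 SD of negative control wells, seen in both duplicate runs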;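 note: steady state current during a 2 s step from -80 to +40 mV; negative values mean current inhibition and positive values mean potentiation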
KCNQ2 inh: selectivity of KCNQ1 inhibitors: inhibition of rat KCNQ2 channel. shares compounds with KCNQ1 inh. KCNQ2 cells, FluxOR thallium flux fluorescence. inhibition, % at 10 µM. 71% of 1,600 active;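 active = mean percent inhibition of the KCNQ2 thallium signal more than 5 SD above the buffer-only control wells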;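 note: KCNQ2 expressed in CHO cells; 0% = buffer control wells and 100% = XE-991 inhibitor control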
KCNQ1 KCNE1 spec: KCNQ1 inhibitor that also blocks human KCNQ1/KCNE1 channel; shares compounds with KCNQ1 inh; KCNQ1/KCNE1 cells, FluxOR thallium flux fluorescence; inhibition, % at 10 µM; 77% of 1,600 active;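 active = mean percent inhibition of duplicate wells above the buffer-only control mean plus 3 SD of those controls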;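 note: 0% = buffer only wells and 100% = XE-991 inhibitor control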
Numbers without * were called inactive; i = inactive; x = not tested or not shown; + = active, no number.

SMILES | Kir21 block | KCNQ1 inh | KCNK9 block | KCNK3 inh | hERG protect | KCNQ1 act | KCNQ1 block val | CHO KCNQ1 ctr | KCNQ2 inh | KCNQ1 KCNE1 spec | others
O=C(Nc1nc(=O)n(C(=O)c2cccc(C(F)(F)F)c2)s1)c1ccccc1 | 0.23 | i | i | i | -10 | i | x | x | x | x
C/C(=C\C(=O)C(F)(F)F)Nc1ccc(C(F)(F)F)cc1 | 0.56 | i | i | i | -6 | i | x | x | x | x
CCCCn1c(N)c(S(=O)(=O)c2ccc(C)cc2)c2nc3ccccc3nc21 | 0.03 | 14* | i | i | -8 | i | 88* | 0.38* | 71%* | 93%*
CCC1CCCCN1C(=O)c1cc(COc2ccc3ncccc3c2)on1 (stereo unspecified) | -1.5 | 12* | i | -9* | -23 | i | 124* | 0.48 | 86%* | 112%*
Cn1nc(C(C)(C)C)cc1C(=O)NCc1cc(F)cc2c1OCOC2 | 0.7 | 7* | i | i | -25 | i | 94* | 0.45 | 82%* | 34%* | KCNQ1 ephys val=+
O=S(=O)(NCC(c1ccco1)N1CCN(c2ccccc2F)CC1)c1ccc2c(c1)OCCO2 (stereo unspecified) | -1.3 | i | i | i | -10 | i | x | x | x | x
CCOC(=O)c1cnc(SC)nc1Oc1cccc(NS(=O)(=O)c2ccccc2)c1 | 1.7 | 7* | i | i | -16 | i | 56* | 0.45 | 93%* | 50%*
CC1CCN(CCCOc2ccc(Cl)cc2Br)CC1 | -4.5* | 6* | i | i | -16 | i | 42* | 0.48 | i | i
O=C(c1ccc2nc[nH]c2c1)N1CCN(c2ncc(C(F)(F)F)cc2Cl)CC1 | -2.4 | 8* | i | i | -9 | i | 0 | 0.58 | i | i
COC(=O)C(Cc1ccc(O)cc1)NC(=O)C12CC3CC(CC(C3)C1)C2 (stereo unspecified) | 1.1 | 14* | i | i | -16 | i | 44* | 0.46 | i | i
O=S(=O)(NCCC1=CCCCC1)c1ccc(Br)cc1 | -0.51 | 7* | i | i | -14 | i | 99* | 0.45 | 106%* | 150%* | KCNQ1 ephys val=+
CC(C)(CCl)C(=O)Nc1ccc(C(F)(F)F)cc1 | -0.01 | 6* | i | i | -4 | i | 56* | 0.5 | 66%* | 68%*
CCOC(=O)N(C)c1ccc(C(O)(C(F)(F)F)C(F)(F)F)cc1 | 0.42 | 8* | i | i | -12 | i | 74* | 0.44 | 79%* | 80%*
Cc1cc(/C=C2/SC(=S)N(c3ccc([N+](=O)[O-])cc3)C2=O)c(C)n1-c1cccnc1 | 0.13 | 16* | i | i | -9 | i | 124* | 0.47 | 75%* | 102%* | KCNQ1 ephys val=i
COc1ccc(-c2nc(-c3ccc(NC(=O)c4ccncc4)cc3)no2)cc1OC | -1.6 | 12* | i | i | -10 | i | 0 | 0.48 | 71%* | i
CC(c1ccccc1)N1C(=O)c2ccc(C(=O)Nc3ccc(Br)cc3C(=O)O)cc2C1=O (stereo unspecified) | -1.1 | 12* | i | i | -26 | i | 108* | 0.42 | i | 132%* | KCNQ1 ephys val=i
CSc1ccc(OC2CCCCC2NS(=O)(=O)c2ccc(Cl)cc2)cc1 (stereo unspecified) | 0.32 | 6* | i | i | -8 | i | 120* | 0.41 | 115%* | 142%* | KCNQ1 ephys val=i
O=C(O)C(Cc1ccccc1)N1C(=O)c2ccccc2C1=O (stereo unspecified) | -2.6 | i | i | i | -10 | i | x | x | x | x
Cc1nc2ccc(Br)cc2c(-c2ccccc2)c1C(=O)O | -1.4 | 6* | i | i | -17 | i | 0 | 0.49 | 96%* | i
CN(Cc1ccc(Cl)cc1)C(=O)CNC(=O)C12CC3CC(CC(C3)C1)C2 | x | x | x | i | x | x | x | x | x | x
CC(C)(C)c1ccc(OCCCCCCN2CCNCC2)cc1 | -0.23 | i | i | i | -16 | i | x | x | x | x
COc1ccc([C@H]2C(C(=O)O)=C[C@@H](C(C)(C)C)N2S(=O)(=O)c2ccccc2)cc1 | x | x | x | i | x | x | x | x | x | x
O=C(Cc1ccc(Cl)c(Cl)c1)N1CCOCC1 | 0.98 | i | i | i | -5 | i | x | x | x | x
COc1c(S(=O)(=O)N2CCN(C)CC2)ccc(Cl)c1Cl | 0.18 | 7* | i | i | 0 | i | 0 | 0.49 | i | 56%*
S=C(NCCc1ccc(Cl)cc1)NCc1ccccc1 | -7.3* | 10* | i | i | -13 | i | 63* | 0.49 | 74%* | 72%*
SMILES | Kir21 block | KCNQ1 inh | KCNK9 block | KCNK3 inh | hERG protect | KCNQ1 act | KCNQ1 block val | CHO KCNQ1 ctr | KCNQ2 inh | KCNQ1 KCNE1 spec | others
O=C(NC1CCCCCC1)c1ccc(Br)o1 | -0.17 | i | i | i | -1 | i | x | x | x | x
Cc1ccc(C(c2cc(Br)ccc2O)N2CCSCC2)cc1 (stereo unspecified) | -1.2 | 7* | i | i | -7 | i | 122* | 0.42 | 107%* | 136%*
Cc1cccc(CCN(CC(=O)NCc2ccc(F)cc2)C(=O)c2csnn2)c1 | -0.18 | i | i | i | -7 | i | x | x | x | x
Cc1ccc(NC(=O)C(c2ccc(Cl)cc2Cl)N2CCCC2)cc1 (stereo unspecified) | 0.75 | 8* | -7.1* | i | -9 | i | 92* | 0.38 | i | 152%* | KCNQ1 ephys val=+
CCOC(=O)Cn1c(-c2ccccc2)nc2ccccc2c1=O | -0.17 | i | i | i | -12 | i | x | x | x | x
COCCNC(=O)Cn1cnc2sc(C)c(S(=O)(=O)N3CCC(C)CC3)c2c1=O | 0.58 | i | i | i | -9 | i | x | x | x | x
Cc1nc2ccc(NS(=O)(=O)c3ccc4c(c3)OCCO4)cc2s1 | -1.8 | 10* | i | i | -8 | i | 98* | 0.49 | 69%* | 90%* | KCNQ1 ephys val=i
CCOC(=O)c1cc(C(C)(C)C)oc1CNC(=O)c1c(C)oc2c1CCCC2 | -0.02 | 10* | i | i | -23 | i | 141* | 0.38 | 120%* | 142%* | KCNQ1 ephys val=i
